A short description of series [1]: Inhibition of amyloid beta (1-42) aggregation at 100 uM measured at 8 hrs and 24 hrs by thioflavin T fluorescence method. A digest of the protocol: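 Aβ1-42 (30 µM) in PBS/10% DMSO at 37 °C, alone or with compound at 100 µM. ThT fluorescence (ex 440, em 485 nm) read at 8 h and 24 h, reported in arbitrary units; mean ± SEM of three independent experiments.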
Series [2] can be described thus: Inhibition of HFIP-induced amyloid beta (1-40) aggregation after 2 hrs by thioflavin T fluorescence method. A digest of the protocol:
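Pre-monomerized Aβ1-40 (HFIP-dissolved, lyophilized) at 30 µM in PBS (0.01 M, NaCl 0.1 M, pH 7.4) with 2% HFIP and 10% DMSO, coincubated with compound in triplicate at 25 °C for 2 h. Sample mixed with 25 µM ThT in 0.025 M phosphate pH 6.0; excitation 440 nm, emission 485 nm. Peptide-free blanks subtracted; % inhibition versus control. Primary screen at 100 µM. IC50 from 5–7 concentrations (200–0.01 µM) tested in duplicate, three independent experiments.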

Series [3] in a line: Inhibition of amyloid beta (1-40) beta-sheet transition assessed as decrease in beta-sheet level after 7 days by CD spectroscopic analysis relative to control. The method, boiled down: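 Aβ1-40 (50 µM) in PBS with 10% ethanol, alone or with compound (10 or 50 µM), incubated at 37 °C without agitation. CD spectra 195–250 nm were recorded at room temperature in a 0.1 cm cell, with buffer/ethanol or inhibitor blank baseline subtracted. Absolute ellipticity at 215 nm was followed over time and expressed relative to the control plateau.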

Series [4] in a line: Inhibition of amyloid beta (1-40) fibrillation assessed as extended fibrillar weft formation at 50 uM after 7 days by TEM analysis. The method, boiled down:
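Aβ1-40 (50 µM) in PBS/10% ethanol, with compound at 10 or 50 µM, incubated at 37 °C for up to 10 days. Aliquots taken at 7 days were applied to carbon-coated grids and negatively stained with 2% w/v uranyl acetate. Imaged by TEM at 60 kV and 39 000-fold magnification, compared with self-aggregating control.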

Series [5] concerns the target Cholinesterase (Equus caballus) (UniProt P81908). Kind of series: Inhibition of equine serum BChE using butyrylthiocholine iodide as substrate at 10 uM after 20 mins by Ellman's method. (In Ellman's method for cholinesterases, released thiocholine reacts with DTNB.)
Series [6] in a line: Aqueous solubility of the compound in PBS buffer. It is filed as physicochemical. A digest of the protocol: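 Preliminary solubility in the incubation medium (PBS with up to 10% ethanol cosolvent) measured by UV spectroscopy; used to set the maximum soluble test concentration.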
Series [7] addresses Acetylcholinesterase (Electrophorus electricus) (UniProt O42275). Kind of series: Inhibition of electric eel AChE using acetylthiocholine iodide as substrate at 10 uM after 20 mins by Ellman's method.

In brackets after ≈: the same amount, converted by molar mass. Activity calls are given as the source filed them. The calls are words filed in the database; no cut-off is given here.

Cholinesterase (Equus caballus), sequence (P81908 whole entry): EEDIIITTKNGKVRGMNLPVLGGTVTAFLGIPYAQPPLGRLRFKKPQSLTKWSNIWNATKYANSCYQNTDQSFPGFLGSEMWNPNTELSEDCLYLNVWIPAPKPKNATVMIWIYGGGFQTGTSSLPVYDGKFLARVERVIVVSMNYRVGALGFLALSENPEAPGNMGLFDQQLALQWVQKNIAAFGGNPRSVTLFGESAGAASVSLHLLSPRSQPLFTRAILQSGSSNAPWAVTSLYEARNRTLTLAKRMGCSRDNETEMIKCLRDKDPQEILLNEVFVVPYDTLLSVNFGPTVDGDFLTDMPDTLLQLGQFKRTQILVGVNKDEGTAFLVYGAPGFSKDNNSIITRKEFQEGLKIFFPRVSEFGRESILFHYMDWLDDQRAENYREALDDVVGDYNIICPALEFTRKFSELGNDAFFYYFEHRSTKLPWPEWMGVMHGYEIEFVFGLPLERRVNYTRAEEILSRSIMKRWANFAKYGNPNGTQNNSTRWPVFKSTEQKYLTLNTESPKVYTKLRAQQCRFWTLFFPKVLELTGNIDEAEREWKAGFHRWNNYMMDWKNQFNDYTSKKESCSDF
Acetylcholinesterase (Electrophorus electricus), sequence (O42275 24-633 limits assumed): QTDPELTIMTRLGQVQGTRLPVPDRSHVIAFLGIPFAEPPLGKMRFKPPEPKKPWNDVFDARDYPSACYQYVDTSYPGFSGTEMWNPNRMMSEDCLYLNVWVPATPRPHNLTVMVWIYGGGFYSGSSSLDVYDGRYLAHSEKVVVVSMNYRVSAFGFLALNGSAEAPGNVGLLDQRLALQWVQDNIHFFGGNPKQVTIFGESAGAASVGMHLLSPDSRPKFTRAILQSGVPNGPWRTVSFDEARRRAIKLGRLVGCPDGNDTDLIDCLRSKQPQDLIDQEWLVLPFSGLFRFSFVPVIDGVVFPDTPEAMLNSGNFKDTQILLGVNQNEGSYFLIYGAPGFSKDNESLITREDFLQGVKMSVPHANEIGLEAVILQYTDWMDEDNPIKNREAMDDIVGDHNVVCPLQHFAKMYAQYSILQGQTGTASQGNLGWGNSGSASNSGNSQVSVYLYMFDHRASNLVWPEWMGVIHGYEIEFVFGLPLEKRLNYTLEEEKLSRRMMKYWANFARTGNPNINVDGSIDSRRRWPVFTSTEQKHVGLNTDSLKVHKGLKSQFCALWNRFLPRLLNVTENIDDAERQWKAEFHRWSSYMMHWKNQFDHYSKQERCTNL

In general, inhibition refers to the drop in the measured response relative to a control, in per cent. Usually IC50 stands for the concentration at which inhibition is half-maximal. A word on the solubility: it is the dissolved amount per volume that the medium holds. High values mean much dissolved substance, low ones little dissolved substance. On to `O=c1ccc2nc(-c3ccccc3)nn3c4ccccc4c1c23`, for which the inhibition entry in series [1] and in series [4] was “Active” each time. This compound also had an IC50 in series [2] of 6.1 µM. For the same compound, the inhibition entry in series [3] is “inactive”. In addition, the inhibition in series [5] turned out to be 59%; in series [7] it was 46%. The compound further returned a solubility in series [6] of 50 µM (≈ 14.9 µg/mL).
